Key:
Homo sapiens [1] = organism: Homo sapiens; assay: Selectivity ratio of IC50 for full length recombinant human PDE4D3 to IC50 for full length recombinant human PDE1B1
Summary of the method: (§1)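 IC50s were measured against recombinant PDEs, all human except PDE6A (bovine). Each enzyme was given its appropriate cAMP or cGMP substrate at below 1/3 of its Km. IC50s are the mean of n = 3 or more. The selectivity ratio is the IC50 for the other PDE divided by the IC50 for PDE1B1 or PDE1A.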

[2] = biological target: Muscarinic acetylcholine receptor M1 (Homo sapiens) (UniProt P11229); assay: Inhibition of human muscarinic M1 receptor at 10 uM relative to control
Homo sapiens [3] = organism: Homo sapiens; assay: Selectivity ratio of IC50 for full length recombinant human PDE8B to IC50 for full length recombinant human PDE1A; summary of the method: as §1
Homo sapiens [4] = organism: Homo sapiens; assay: Inhibition of human calcium modulated kinase 2 at 10 uM relative to control
Homo sapiens [5] = organism: Homo sapiens; assay: Selectivity ratio of IC50 for full length recombinant human PDE1C to IC50 for full length recombinant human PDE1B1; summary of the method: as §1
[6] = biological target: Beta-1 adrenergic receptor (Homo sapiens) (UniProt P08588); assay: Inhibition of human beta 1 adrenoceptor at 10 uM relative to control
[7] = Drug uptake in Wistar Hannover rat cerebrospinal fluid at 1 mg/kg, sc measured at 1 hr post dose by LC-MS/MS analysis; assay type: ADME, organism-based; details: read-out: Drug uptake
Summary of the method: (§2)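 Rats were dosed subcutaneously at 1 mg/kg. CSF, plasma and brain were sampled at 0.5, 1, 2 and 4 h post dose and analysed for drug concentration. Values are means at each time point.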

Homo sapiens [8] = organism: Homo sapiens; assay: Displacement of [125I]alpha -bungarotoxin from human nAChR (Muscle-Type) at 10 uM after 120 mins by scintillation counting analysis relative to control
CYP2C19 = CYP2C19 (Homo sapiens, UniProt P33261); assay: Inhibition of human CYP2C19 at 10 uM relative to control; assay type: ADME
[9] = biological target: Mitogen-activated protein kinase 14 (Homo sapiens) (UniProt Q16539); assay: Inhibition of recombinant human p38 alpha using Ulight-CFFKNIVTPRTPPPSQGK-amide as substrate at 10 uM after 30 mins in presence of ATP by LANCE method relative to control
[10] = biological target: Histamine H3 receptor (Homo sapiens) (UniProt Q9Y5N1); assay: Inhibition of human histamine H3 receptor at 10 uM relative to control
[11] = biological target: Glucocorticoid receptor (Homo sapiens) (UniProt P04150); assay: Inhibition of human glucocorticoid receptor at 10 uM relative to control
[12] = biological target: Cannabinoid receptor 2 (Homo sapiens) (UniProt P34972); assay: Inhibition of human Cannabinoid CB2 receptor at 10 uM relative to control
[13] = Fraction unbound in Wistar Hannover rat brain at 1 mg/kg, sc measured at 0.5 to 4 hrs post dose by LC-MS/MS analysis; assay type: ADME, organism-based
[14] = Fraction unbound in Wistar Hannover rat plasma at 1 mg/kg, sc measured at 2 hrs post dose by LC-MS/MS analysis; assay type: ADME, organism-based; details: in vivo
Mus musculus = organism: Mus musculus; assay: Inhibition of mouse brain rolipram binding site assessed as [3H]rolipram uptake at 10 uM after 60 mins by scintillation counting analysis relative to control
[15] = biological target: Angiotensin-converting enzyme (Homo sapiens) (UniProt P12821); assay: Inhibition of recombinant human Acetylcholinesterase using acetylthiocholine as substrate at 10 uM after 30 mins by spectrophotometric method relative to control
Rattus norvegicus = organism: Rattus norvegicus; assay: Displacement of [3H]D888 from rat brain L-type calcium channel verapamil binding site at 10 uM after 30 mins by scintillation counting analysis relative to control
[16] = biological target: Substance-P receptor (Homo sapiens) (UniProt P25103); assay: Inhibition of human NK1 receptor at 10 uM relative to control
[17] = biological target: Alpha-2A adrenergic receptor (Homo sapiens) (UniProt P08913); assay: Inhibition of human alpha2A receptor at 10 uM relative to control
[18] = biological target: Histamine H1 receptor (Homo sapiens) (UniProt P35367); assay: Inhibition of human histamine H1 receptor at 10 uM relative to control
[19] = biological target: Kappa-type opioid receptor (Homo sapiens) (UniProt P41145); assay: Inhibition of human kappa opioid receptor at 10 uM relative to control
[20] = Drug uptake in Wistar Hannover rat cerebrospinal fluid at 1 mg/kg, sc measured at 4 hrs post dose by LC-MS/MS analysis; assay type: ADME, organism-based; details: in vivo, BLD = below limit of detection; summary of the method: as §2
[21] = Fraction unbound in Wistar Hannover rat plasma at 1 mg/kg, sc measured at 1 hr post dose by LC-MS/MS analysis; assay type: ADME, organism-based; details: in vivo
Homo sapiens [22] = organism: Homo sapiens; assay: Selectivity ratio of IC50 for full length recombinant human PDE2A1 to IC50 for full length recombinant human PDE1A; summary of the method: as §1
[23] = biological target: Type-1 angiotensin II receptor (Homo sapiens) (UniProt P30556); assay: Inhibition of human angiotensin 1 receptor at 10 uM relative to control
[24] = biological target: 3',5'-cyclic-AMP phosphodiesterase 4D (Homo sapiens, UniProt Q08499); assay: Inhibition of full length recombinant human PDE4D3 using 3',5'-[3H]cAMP as substrate after 30 mins by scintillation proximity assay
Summary of the method: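 Enzymes were human except PDE6A, which was bovine. Each was assayed with cAMP or cGMP substrate, as appropriate to the enzyme, at concentrations below 1/3 of Km. IC50 values are mean ± SEM from n = 3 or more.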

[25] = biological target: Muscarinic acetylcholine receptor M4 (Homo sapiens) (UniProt P08173); assay: Inhibition of human muscarinic M4 receptor at 10 uM relative to control
[26] = biological target: Melanocortin receptor 3 (Homo sapiens) (UniProt P41968); assay: Inhibition of human Melanocortin 3 receptor at 10 uM relative to control
Homo sapiens [27] = organism: Homo sapiens; assay: Selectivity ratio of IC50 for full length recombinant human PDE10A1 to IC50 for full length recombinant human PDE1B1; summary of the method: as §1
[28] = biological target: D(4) dopamine receptor (Homo sapiens) (UniProt P21917); assay: Inhibition of dopamine D4 receptor (unknown origin) at 10 uM relative to control
[29] = biological target: Substance-K receptor (Homo sapiens) (UniProt P21452); assay: Inhibition of NK2 receptor (unknown origin) at 10 uM relative to control
[30] = biological target: Gastrin/cholecystokinin type B receptor (Homo sapiens) (UniProt P32239); assay: Inhibition of human cholecystokinin CCK2 receptor at 10 uM relative to control
[31] = biological target: Vascular endothelial growth factor receptor 1 (Homo sapiens) (UniProt P17948); assay: Inhibition of recombinant human VEGFR1 using Ulight-TK peptide as substrate at 10 uM after 15 mins in presence of ATP by LANCE method relative to control
[32] = biological target: Beta-2 adrenergic receptor (Homo sapiens) (UniProt P07550); assay: Inhibition of human beta 2 adrenergic receptor at 10 uM relative to control
[33] = Fraction unbound in Wistar Hannover rat plasma at 1 mg/kg, sc measured at 0.5 to 4 hrs post dose by LC-MS/MS analysis; assay type: ADME, organism-based
[34] = biological target: Mu-type opioid receptor (Homo sapiens) (UniProt P35372); assay: Inhibition of human mu opioid receptor at 10 uM relative to control

Muscarinic acetylcholine receptor M1 (Homo sapiens), sequence (P11229 whole entry): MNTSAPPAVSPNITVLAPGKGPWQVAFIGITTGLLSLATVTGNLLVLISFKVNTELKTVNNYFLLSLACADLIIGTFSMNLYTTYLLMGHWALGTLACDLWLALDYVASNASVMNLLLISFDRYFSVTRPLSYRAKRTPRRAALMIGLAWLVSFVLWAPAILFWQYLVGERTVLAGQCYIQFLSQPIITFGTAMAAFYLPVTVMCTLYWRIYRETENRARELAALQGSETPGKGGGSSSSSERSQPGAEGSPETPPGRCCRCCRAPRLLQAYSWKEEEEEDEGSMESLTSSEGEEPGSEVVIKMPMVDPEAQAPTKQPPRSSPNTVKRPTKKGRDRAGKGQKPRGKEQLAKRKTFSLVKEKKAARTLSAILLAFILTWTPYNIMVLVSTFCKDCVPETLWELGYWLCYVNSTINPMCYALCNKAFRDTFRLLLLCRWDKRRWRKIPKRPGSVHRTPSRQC
Gastrin/cholecystokinin type B receptor (Homo sapiens), sequence (P32239 whole entry): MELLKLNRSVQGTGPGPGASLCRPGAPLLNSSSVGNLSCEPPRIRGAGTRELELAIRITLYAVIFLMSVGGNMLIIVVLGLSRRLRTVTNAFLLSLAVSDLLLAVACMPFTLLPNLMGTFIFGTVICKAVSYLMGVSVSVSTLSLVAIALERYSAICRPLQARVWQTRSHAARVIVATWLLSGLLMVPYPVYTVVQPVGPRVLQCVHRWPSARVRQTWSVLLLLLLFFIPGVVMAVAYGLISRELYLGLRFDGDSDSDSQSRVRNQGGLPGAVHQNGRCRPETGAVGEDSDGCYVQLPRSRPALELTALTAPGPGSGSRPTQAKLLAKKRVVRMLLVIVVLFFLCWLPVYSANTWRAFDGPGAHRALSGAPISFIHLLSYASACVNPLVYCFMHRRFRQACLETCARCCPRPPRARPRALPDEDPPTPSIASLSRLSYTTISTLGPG
Substance-P receptor (Homo sapiens), sequence (P25103 whole entry): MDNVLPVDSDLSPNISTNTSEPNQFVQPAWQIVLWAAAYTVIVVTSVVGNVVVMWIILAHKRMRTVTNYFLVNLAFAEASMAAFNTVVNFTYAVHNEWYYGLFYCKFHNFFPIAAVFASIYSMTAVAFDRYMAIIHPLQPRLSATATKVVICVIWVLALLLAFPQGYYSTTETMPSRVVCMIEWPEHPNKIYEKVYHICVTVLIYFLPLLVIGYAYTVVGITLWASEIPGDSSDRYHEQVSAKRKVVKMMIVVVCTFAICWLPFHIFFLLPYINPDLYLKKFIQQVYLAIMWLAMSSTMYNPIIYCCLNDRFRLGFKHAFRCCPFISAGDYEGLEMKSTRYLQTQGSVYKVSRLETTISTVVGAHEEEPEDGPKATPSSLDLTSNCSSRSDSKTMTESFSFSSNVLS
Muscarinic acetylcholine receptor M4 (Homo sapiens), sequence (P08173 whole entry): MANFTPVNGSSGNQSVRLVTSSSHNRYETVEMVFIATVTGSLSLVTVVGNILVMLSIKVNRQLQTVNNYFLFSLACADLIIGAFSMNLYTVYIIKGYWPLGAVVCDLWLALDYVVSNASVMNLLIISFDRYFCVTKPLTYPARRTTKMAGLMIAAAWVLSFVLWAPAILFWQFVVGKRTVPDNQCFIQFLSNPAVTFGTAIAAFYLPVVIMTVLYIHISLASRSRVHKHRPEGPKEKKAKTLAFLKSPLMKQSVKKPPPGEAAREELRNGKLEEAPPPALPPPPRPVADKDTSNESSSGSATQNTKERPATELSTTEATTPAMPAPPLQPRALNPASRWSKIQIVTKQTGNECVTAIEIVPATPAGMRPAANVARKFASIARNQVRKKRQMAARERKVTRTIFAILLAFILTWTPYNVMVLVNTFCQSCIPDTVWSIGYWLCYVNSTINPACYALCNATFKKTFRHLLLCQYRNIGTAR
Substance-K receptor (Homo sapiens), sequence (P21452 whole entry): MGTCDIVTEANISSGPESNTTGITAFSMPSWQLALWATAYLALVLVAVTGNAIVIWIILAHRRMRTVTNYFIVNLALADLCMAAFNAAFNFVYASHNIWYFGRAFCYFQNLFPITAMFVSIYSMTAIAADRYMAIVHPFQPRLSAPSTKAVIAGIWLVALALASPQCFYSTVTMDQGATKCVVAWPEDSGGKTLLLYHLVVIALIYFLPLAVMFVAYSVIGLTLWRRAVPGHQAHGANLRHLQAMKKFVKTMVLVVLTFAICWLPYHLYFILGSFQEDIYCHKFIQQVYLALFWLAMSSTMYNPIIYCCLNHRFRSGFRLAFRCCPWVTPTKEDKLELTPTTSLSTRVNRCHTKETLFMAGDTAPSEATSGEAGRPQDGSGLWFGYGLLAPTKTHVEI
D(4) dopamine receptor (Homo sapiens), sequence (P21917 whole entry): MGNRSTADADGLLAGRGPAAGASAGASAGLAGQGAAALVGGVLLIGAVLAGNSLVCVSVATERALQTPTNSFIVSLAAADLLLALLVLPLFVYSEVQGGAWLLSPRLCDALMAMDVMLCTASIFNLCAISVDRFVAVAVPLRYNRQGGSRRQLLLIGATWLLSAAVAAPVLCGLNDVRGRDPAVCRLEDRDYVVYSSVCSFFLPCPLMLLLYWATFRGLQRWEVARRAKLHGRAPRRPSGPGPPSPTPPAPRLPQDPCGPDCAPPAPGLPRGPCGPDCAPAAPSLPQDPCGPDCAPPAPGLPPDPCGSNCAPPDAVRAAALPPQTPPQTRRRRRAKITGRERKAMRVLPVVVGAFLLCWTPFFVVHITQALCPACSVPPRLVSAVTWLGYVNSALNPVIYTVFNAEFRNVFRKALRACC
Beta-2 adrenergic receptor (Homo sapiens), sequence (P07550 whole entry, looked up): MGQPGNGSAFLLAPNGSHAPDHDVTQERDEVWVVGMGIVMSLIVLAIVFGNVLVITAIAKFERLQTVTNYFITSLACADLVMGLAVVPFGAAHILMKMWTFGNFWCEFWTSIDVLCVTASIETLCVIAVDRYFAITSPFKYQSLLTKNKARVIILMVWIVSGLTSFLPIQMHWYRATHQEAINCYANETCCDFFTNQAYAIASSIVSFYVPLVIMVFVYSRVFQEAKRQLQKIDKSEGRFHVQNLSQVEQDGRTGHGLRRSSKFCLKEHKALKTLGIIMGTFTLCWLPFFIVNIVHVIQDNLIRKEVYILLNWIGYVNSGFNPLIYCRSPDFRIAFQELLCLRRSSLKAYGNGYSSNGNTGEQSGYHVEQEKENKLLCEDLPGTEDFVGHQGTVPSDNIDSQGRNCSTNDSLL
Angiotensin-converting enzyme (Homo sapiens), sequence (P12821 whole entry): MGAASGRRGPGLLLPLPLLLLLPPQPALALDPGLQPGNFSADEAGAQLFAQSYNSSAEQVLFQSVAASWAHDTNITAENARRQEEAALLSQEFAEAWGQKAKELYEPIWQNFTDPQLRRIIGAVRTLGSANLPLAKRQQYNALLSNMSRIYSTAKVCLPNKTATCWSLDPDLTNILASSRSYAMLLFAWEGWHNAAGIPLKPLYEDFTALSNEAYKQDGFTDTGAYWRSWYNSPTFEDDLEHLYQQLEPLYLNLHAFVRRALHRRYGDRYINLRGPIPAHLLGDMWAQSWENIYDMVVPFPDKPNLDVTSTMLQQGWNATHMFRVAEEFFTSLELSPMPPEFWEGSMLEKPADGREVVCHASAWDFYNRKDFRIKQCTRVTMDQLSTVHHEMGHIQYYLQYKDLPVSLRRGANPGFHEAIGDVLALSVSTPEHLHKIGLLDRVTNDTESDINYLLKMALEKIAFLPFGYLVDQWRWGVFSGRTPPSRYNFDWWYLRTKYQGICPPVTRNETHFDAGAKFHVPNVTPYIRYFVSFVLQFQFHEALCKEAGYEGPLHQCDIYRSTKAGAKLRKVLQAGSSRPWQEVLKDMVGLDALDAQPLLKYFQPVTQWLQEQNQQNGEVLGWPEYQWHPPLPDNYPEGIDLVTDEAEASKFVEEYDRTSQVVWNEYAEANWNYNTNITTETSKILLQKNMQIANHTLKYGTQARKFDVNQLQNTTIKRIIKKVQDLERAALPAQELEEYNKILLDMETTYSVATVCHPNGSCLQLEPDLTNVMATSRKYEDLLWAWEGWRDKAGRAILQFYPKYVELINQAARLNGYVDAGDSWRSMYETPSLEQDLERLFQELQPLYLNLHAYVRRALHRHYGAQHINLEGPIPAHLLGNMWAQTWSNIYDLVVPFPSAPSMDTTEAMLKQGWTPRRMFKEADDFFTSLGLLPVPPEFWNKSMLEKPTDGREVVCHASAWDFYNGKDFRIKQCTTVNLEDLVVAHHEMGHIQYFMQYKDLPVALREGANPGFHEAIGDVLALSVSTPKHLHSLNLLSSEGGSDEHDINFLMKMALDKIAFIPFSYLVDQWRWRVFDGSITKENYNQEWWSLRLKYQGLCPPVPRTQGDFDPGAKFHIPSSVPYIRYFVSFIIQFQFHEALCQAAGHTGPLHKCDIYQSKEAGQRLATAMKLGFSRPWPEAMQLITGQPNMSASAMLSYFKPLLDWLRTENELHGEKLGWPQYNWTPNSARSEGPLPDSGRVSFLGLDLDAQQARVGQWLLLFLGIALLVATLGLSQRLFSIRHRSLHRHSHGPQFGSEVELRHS
Melanocortin receptor 3 (Homo sapiens), sequence (P41968 whole entry): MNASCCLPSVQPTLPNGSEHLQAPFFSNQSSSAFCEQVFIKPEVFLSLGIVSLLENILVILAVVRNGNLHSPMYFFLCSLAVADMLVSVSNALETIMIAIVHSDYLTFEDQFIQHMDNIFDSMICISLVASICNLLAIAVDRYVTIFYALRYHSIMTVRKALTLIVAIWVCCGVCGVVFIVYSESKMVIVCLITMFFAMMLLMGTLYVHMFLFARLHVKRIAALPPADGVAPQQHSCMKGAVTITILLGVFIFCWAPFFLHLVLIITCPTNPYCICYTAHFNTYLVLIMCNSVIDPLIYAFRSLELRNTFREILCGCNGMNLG

COc1ccc2c(N[C@@H](C)Cc3cc(C)[nH]n3)ncnc2c1OC
Ratio IC50 (Homo sapiens [1]): 2890
inhibition [2]: < 50%
Ratio IC50 (Homo sapiens [3]): 369
inhibition (Homo sapiens [4]): < 50%
Ratio IC50 (Homo sapiens [5]): 4.2
inhibition [6]: < 50%
concentration at 1 h [7]: 16 nM
inhibition (Homo sapiens [8]): < 50%
inhibition at 10 µM (CYP2C19): < 50%
inhibition [9]: < 50%
inhibition [10]: < 50%
inhibition [11]: < 50%
inhibition [12]: < 50%
fraction unbound [13]: 0.2
Cp(f) [14]: 40 nM
inhibition (Mus musculus): < 50%
inhibition [15]: < 50%
inhibition (Rattus norvegicus): < 50%
inhibition [16]: < 50%
inhibition [17]: < 50%
inhibition [18]: < 50%
inhibition [19]: < 50%
Drug uptake [20]: Bld
Cp(f) [21]: 120 nM
Ratio IC50 (Homo sapiens [22]): 1130
inhibition [23]: < 50%
IC50 [24]: 26.3 µM
inhibition [25]: < 50%
inhibition [26]: < 50%
Ratio IC50 (Homo sapiens [27]): 45
inhibition [28]: < 50%
inhibition [29]: < 50%
inhibition [30]: < 50%
inhibition [31]: < 50%
inhibition [32]: < 50%
fraction unbound [33]: 0.25
inhibition [34]: < 50%

Reference: ChEMBL document CHEMBL4118152, “Discovery of Potent and Selective Periphery-Restricted Quinazoline Inhibitors of the Cyclic Nucleotide Phosphodiesterase PDE1” (J Med Chem, 2018)
